Experimental data published in ChEMBL document CHEMBL4346727, “Synthesis and pharmacological evaluation of novel N-Mannich bases derived from 5,5-diphenyl and 5,5-di(propan-2-yl)imidazolidine-2,4-dione core” (Bioorg Med Chem Lett, 2019).
Active and inactive are the calls of the source.

Legend:
[1] = system: Rattus norvegicus; test: Anticonvulsant activity in Sprague-Dawley rat assessed as protection against 150 mA current-induced seizure at 30 mg/kg, po measured after 15 mins by maximal electroshock seizure test; format: functional, organism-based
Outline: (§1)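 Rats received 30 mg/kg orally and were given maximal electroshock at 0.25, 0.5, 1, 2, 4 and 6 h. Read-out is the number of rats protected out of four.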

[2] = Neurotoxicity in Sprague-Dawley rat at 30 mg/kg, po measured after 4 hr by rotarod test; format: toxicity, organism-based; conditions: in vivo
Outline: (§2)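 Rats given one oral dose of 30 mg/kg and tested on the rotarod at 0.25, 0.5, 1, 2, 4 and 6 h.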

[3] = Neurotoxicity in Sprague-Dawley rat at 30 mg/kg, po measured after 2 hr by rotarod test; format: toxicity, organism-based; conditions: in vivo; outline: as §2
[4] = Neurotoxicity in Sprague-Dawley rat at 30 mg/kg, po measured after 1 hr by rotarod test; format: toxicity, organism-based; conditions: in vivo; outline: as §2
[5] = Neurotoxicity in Sprague-Dawley rat at 30 mg/kg, po measured after 30 mins by rotarod test; format: toxicity, organism-based; conditions: in vivo, 0.5 h; outline: as §2
[6] = Neurotoxicity in Sprague-Dawley rat at 30 mg/kg, po measured after 15 mins by rotarod test; format: toxicity, organism-based; conditions: in vivo, 0.25 h; outline: as §2
[7] = system: Rattus norvegicus; test: Anticonvulsant activity in Sprague-Dawley rat assessed as protection against 150 mA current-induced seizure at 30 mg/kg, po measured after 2 hrs by maximal electroshock seizure test; format: functional, organism-based; outline: as §1
[8] = system: Rattus norvegicus; test: Anticonvulsant activity in Sprague-Dawley rat assessed as protection against 150 mA current-induced seizure at 30 mg/kg, po measured after 1 hr by maximal electroshock seizure test; format: functional, organism-based; outline: as §1
[9] = system: Mus musculus; test: Anticonvulsant activity in CD1 mouse assessed as protection against subcutaneous pentylenetetrazole-induced seizures at 300 mg/kg, ip and measured after 0.5 hrs; format: functional, organism-based
Outline: (§3)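 Mice were screened after intraperitoneal doses of 30, 100 and 300 mg/kg in the maximal electroshock and subcutaneous pentylenetetrazole tests, examined at 0.5 and 4 h. The value recorded is the minimum dose showing activity. No activity up to 300 mg/kg is scored as absent.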

[10] = system: Mus musculus; test: Anticonvulsant activity in ip dosed CD1 mouse assessed as protection against 50 mA current-induced seizure and measured after 4 hrs by maximal electroshock seizure test; format: functional; conditions: read-out: MED; outline: as §3
[11] = system: Mus musculus; test: Anticonvulsant activity in CD1 mouse assessed as protection against 50 mA current-induced seizure at 300 mg/kg, ip and measured after 0.5 hrs by maximal electroshock seizure test; format: functional, organism-based; outline: as §3
[12] = system: Mus musculus; test: Anticonvulsant activity in CD1 mouse assessed as protection against subcutaneous pentylenetetrazole-induced seizures at 300 mg/kg, ip and measured after 4 hrs; format: functional, organism-based; outline: as §3
[13] = Neurotoxicity in CD1 mouse at 300 mg/kg, ip and measured after 0.5 hrs by rotarod test; format: toxicity, organism-based; conditions: in vivo
Outline: (§4)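 Mice dosed intraperitoneally at 30, 100 and 300 mg/kg, then tested on the rotarod at 0.5 h and 4 h. The value recorded is the minimum dose at which neurotoxicity appeared. A dash means no neurotoxicity at the top dose of 300 mg/kg.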

[14] = Neurotoxicity in CD1 mouse at 300 mg/kg, ip and measured after 4 hrs hrs by rotarod test; format: toxicity, organism-based; conditions: in vivo; outline: as §4
[15] = system: Mus musculus; test: Anticonvulsant activity in ip dosed CD1 mouse assessed as protection against 50 mA current-induced seizure and measured after 0.5 hrs by maximal electroshock seizure test; format: functional; conditions: read-out: MED; outline: as §3
[16] = Neurotoxicity in ip dosed CD1 mouse and measured after 0.5 hrs by rotarod test; format: toxicity, organism-based; conditions: in vivo; outline: as §4
[17] = system: Mus musculus; test: Anticonvulsant activity in CD1 mouse assessed as protection against 50 mA current-induced seizure at 300 mg/kg, ip and measured after 4 hrs by maximal electroshock seizure test; format: functional, organism-based; outline: as §3
[18] = Neurotoxicity in CD1 mouse at 100 mg/kg, ip measured after 1 hr by rotarod test; conditions: in vivo
[19] = Neurotoxicity in CD1 mouse at 100 mg/kg, ip measured after 2 hrs by rotarod test; conditions: in vivo
[20] = Neurotoxicity in CD1 mouse at 100 mg/kg, ip measured after 4 hrs by rotarod test; conditions: in vivo
[21] = Neurotoxicity in CD1 mouse at 100 mg/kg, ip measured after 15 mins by rotarod test; conditions: in vivo, 0.25 h
[22] = Neurotoxicity in CD1 mouse at 100 mg/kg, ip measured after 30 mins by rotarod test; conditions: in vivo, 0.5 h
[23] = system: Mus musculus; test: Anticonvulsant activity in CD1 mouse assessed as protection against 32 mA current-induced seizure at 100 mg/kg, ip measured after 15 mins by 6 Hz psychomotor seizure test
[24] = system: Rattus norvegicus; test: Anticonvulsant activity in Sprague-Dawley rat assessed as protection against 150 mA current-induced seizure at 30 mg/kg, po measured after 4 hrs by maximal electroshock seizure test; format: functional, organism-based; outline: as §1
[25] = system: Mus musculus; test: Anticonvulsant activity in CD1 mouse assessed as protection against 32 mA current-induced seizure at 100 mg/kg, ip measured after 2 hrs by 6 Hz psychomotor seizure test
[26] = system: Mus musculus; test: Anticonvulsant activity in CD1 mouse assessed as protection against 32 mA current-induced seizure at 100 mg/kg, ip measured after 30 mins by 6 Hz psychomotor seizure test
[27] = system: Rattus norvegicus; test: Anticonvulsant activity in Sprague-Dawley rat assessed as protection against 150 mA current-induced seizure at 30 mg/kg, po measured after 30 mins by maximal electroshock seizure test; format: functional, organism-based; outline: as §1
[28] = Neurotoxicity in ip dosed CD1 mouse and measured after 4 hrs by rotarod test; format: toxicity, organism-based; conditions: in vivo; outline: as §4
[29] = system: Mus musculus; test: Anticonvulsant activity in ip dosed CD1 mouse assessed as protection against subcutaneous pentylenetetrazole-induced seizures and measured after 4 hrs; format: functional; conditions: CD1, 4 h, read-out: MED; outline: as §3

O=C1NC(c2ccccc2)(c2ccccc2)C(=O)N1CN1CCN(c2ccc(F)cc2)CC1
inactive: Activity [1] | Activity [7] | Activity [8] | MED [9] | Activity [11] | Activity [12]
100 mg/kg: minimal effective dose [10]
Non-Toxic: Activity [2] | Activity [3] | Activity [4] | Activity [5] | Activity [6] | Activity [13] | Activity [14]

O=C1NC(c2ccccc2)(c2ccccc2)C(=O)N1CN1CCN(c2ccccc2)CC1
Non-Toxic: Activity [2] | Activity [3] | Activity [4] | Activity [5] | Activity [6] | Activity [13] | Activity [14]
300 mg/kg: minimal effective dose [15]
100 mg/kg: minimal effective dose [10]
inactive: MED [9] | Activity [12]

CC(C)C1(C(C)C)NC(=O)N(CN2CCN(Cc3ccccc3)CC2)C1=O
inactive: MED [9] | Activity [11] | Activity [17] | Activity [12]
300 mg/kg: minimal neurotoxic dose [16]
Non-Toxic: Activity [14]

CC(C)C1(C(C)C)NC(=O)N(CN2CCN(c3cccc(C(F)(F)F)c3)CC2)C1=O
100 mg/kg: minimal effective dose [10]
inactive: Activity [1] | MED [9] | Activity [11] | Activity [12] | Activity [23]
Non-Toxic: Activity [2] | Activity [3] | Activity [4] | Activity [5] | Activity [6] | Activity [13] | Activity [14] | Activity [18] | Activity [19] | Activity [20] | Activity [21] | Activity [22]

O=C1NC(c2ccccc2)(c2ccccc2)C(=O)N1CN1CCN(c2cccc(C(F)(F)F)c2)CC1
100 mg/kg: minimal effective dose [10]
Non-Toxic: Activity [2] | Activity [3] | Activity [4] | Activity [5] | Activity [6] | Activity [13] | Activity [14] | Activity [18] | Activity [19] | Activity [20] | Activity [21] | Activity [22]
inactive: Activity [1] | MED [9] | Activity [12] | Activity [26] | Activity [23]
active: Activity [24] | Activity [7] | Activity [8] | Activity [25]
300 mg/kg: minimal effective dose [15]

CC(C)C1(C(C)C)NC(=O)N(CN2CCN(c3cccc(Cl)c3)CC2)C1=O
inactive: Activity [1] | Activity [8] | Activity [27] | MED [9] | Activity [12]
100 mg/kg: minimal effective dose [10] | minimal effective dose [15]
Non-Toxic: Activity [2] | Activity [3] | Activity [4] | Activity [5] | Activity [6] | Activity [13] | Activity [14]

CC(C)C1(C(C)C)NC(=O)N(CN2CCN(c3ccc(F)cc3)CC2)C1=O
100 mg/kg: minimal effective dose [10]
300 mg/kg: MTC [28] | minimal neurotoxic dose [16]
inactive: MED [9] | Activity [11] | Activity [12]

O=C1NC(c2ccccc2)(c2ccccc2)C(=O)N1CN1CCN(c2ccccc2F)CC1
active: Activity [25]
Non-Toxic: Activity [2] | Activity [3] | Activity [4] | Activity [5] | Activity [6] | Activity [13] | Activity [14] | Activity [18] | Activity [19] | Activity [20] | Activity [21] | Activity [22]
inactive: Activity [1] | MED [9] | Activity [11] | Activity [12]
30 mg/kg: minimal effective dose [10]

CC(C)C1(C(C)C)NC(=O)N(CN2CCN(c3ccccc3F)CC2)C1=O
300 mg/kg: MTC [28] | minimal neurotoxic dose [16]
inactive: MED [9]
100 mg/kg: minimal effective dose [29] | minimal effective dose [10] | minimal effective dose [15]

O=C1NC(c2ccccc2)(c2ccccc2)C(=O)N1CN1CCN(Cc2ccccc2)CC1
300 mg/kg: minimal effective dose [15]
Non-Toxic: Activity [2] | Activity [3] | Activity [4] | Activity [5] | Activity [6] | Activity [13] | Activity [14]
100 mg/kg: minimal effective dose [10]
inactive: Activity [7] | Activity [8] | MED [9] | Activity [12]

O=C1NC(c2ccccc2)(c2ccccc2)C(=O)N1CN1CCN(c2cccc(Cl)c2)CC1
100 mg/kg: minimal effective dose [10]
inactive: Activity [27] | MED [9] | Activity [11] | Activity [12]
Non-Toxic: Activity [2] | Activity [3] | Activity [4] | Activity [5] | Activity [6] | Activity [13] | Activity [14]

CC(C)C1(C(C)C)NC(=O)N(CN2CCN(C)CC2)C1=O
Non-Toxic: Activity [14]
300 mg/kg: minimal neurotoxic dose [16] | minimal effective dose [15]
inactive: MED [9] | Activity [17] | Activity [12]
